Experimental data collected from several papers.
Each line is one published result; the experiments were not run side by side.
Target: Dual specificity protein kinase CLK2 (CLK2, Homo sapiens, UniProt P49760)

CCCOc1ccc(OC)c(F)c1C(=O)c1ccc(C(=O)N[C@@H]2CNC[C@H]2NC(=O)c2ccc3[nH]ncc3c2)cc1 — remaining activity (enzyme activity, inhibitor; 10 µM): 36%
CC1(C)NC(=O)c2[nH]c3c(Cl)c(Cl)ccc3c2C1C#N (stereo not shown) — ΔTm (thermal stability, DSF; 10 µM): 2.7 °C
Cn1cnc(Br)c1C1=CN(c2ncnc3[nH]cnc23)CCS1 — inhibition (enzyme activity, inhibitor, radiometric; 2 µM): 97.2%
Nc1nc(Nc2ccc(S(N)(=O)=O)cc2)sc1C(=O)c1ccccc1[N+](=O)[O-] — inhibition (enzyme activity, inhibitor; 0.1 µM): 60 to 66%
CC(C)CC(=O)N1CCc2nc(-c3ccc(Br)cc3)nc(N(C)Cc3ccccc3)c2C1 — remaining binding (cell-free assay, competition with immobilised ligand; 0.1 µM): 100%
CC(C1CC1)n1cnc2c(NCc3cccc(C(F)(F)F)c3)nc(NCCN(C)C)nc21 (stereo not shown) — inhibition (enzyme activity, inhibitor; 5 µM): > 50%
Oc1cccc(-c2nc(N3CCOCC3)c3oc4ncccc4c3n2)c1 — remaining activity (enzyme activity, inhibitor; 10 µM): 25%
CS(=O)(=O)CCNCc1ccc(-c2ccc3ncnc(Nc4ccc(OCc5cccc(F)c5)c(Cl)c4)c3c2)o1 — remaining signal (cell-free assay; 0.5 µM): 95.1%
Cc1ccc(NC(=O)c2ccc(C)c(C(F)(F)F)c2)cc1C#Cc1nn(C2CCC(O)CC2)c2ncnc(N)c12 (stereo not shown) — remaining signal (cell-free assay; 10 µM): 47%
CN([C@@H]1CCc2c(CC(=O)O)c3cc(S(C)(=O)=O)ccc3n2C1)S(=O)(=O)c1ccc(F)cc1 — remaining binding (cell-free assay, competition with immobilised ligand; 1 µM): 100%
CCCS(=O)(=O)Nc1ccc(F)c(C(=O)c2c[nH]c3ncc(-c4ccc(Cl)cc4)cc23)c1F — inhibition (enzyme activity, inhibitor; 1 µM): < 10%
Cn1c2c(Cl)c(Cl)ccc2c2cn[nH]c(=O)c21 — ΔTm (thermal stability, DSF; 10 µM): 2 °C
CCCOc1ccc([C@@H]2[C@@H](C(=O)O)[C@H](c3ccc4c(c3)OCO4)CN2CC(=O)Nc2c(CC)cccc2CC)cc1 — remaining binding (cell-free assay, competition with immobilised ligand; 1 µM): 100%
O=C(CSc1nc2nccnc2c(=O)n1CCc1ccccc1)Nc1nccs1 — inhibition (enzyme activity, inhibitor; 10 µM): 15%
Cn1c2c(c3ccc(Cl)c(Cl)c31)C(C#N)C1(CCCCC1)NC2=O (racemic) — ΔTm (thermal stability, DSF; 10 µM): 2.1 °C
O=C(NCc1ncc(C(F)(F)F)cc1Cl)c1ccc2c(c1)C1(CCS(=O)(=O)CC1)[C@@H](C1CC1)N2S(=O)(=O)c1ccc(F)cc1 — remaining binding (cell-free assay, competition with immobilised ligand; 1 µM): 82%
CCCCNc1ncc2c(-c3ccc(F)cc3)nn(C[C@H]3CC[C@H](N)CC3)c2n1 — inhibition (target engagement in cells, inhibitor, chemoproteomics; 20 mM): 46.4%
Nc1ncnc2occ(-c3ccc(NC(=O)Nc4cc(C(F)(F)F)ccc4F)cc3)c12 — remaining signal (cell-free assay, inhibitor; 20 µM): 23%
O=C1NC(=O)c2cc(Nc3ccc(F)cc3)c(Nc3ccc(F)cc3)cc21 — remaining signal (cell-free assay; 0.5 µM): 88.1%
CN(C)C1CCN(CC#Cc2nn(C3CCCC3)c3nc(NCc4ccccc4)ncc23)C1 (stereo not shown) — inhibition (enzyme activity, inhibitor, FRET; 1 µM): 11%
COc1cccc(CNC(=O)c2nc3scc(COCc4ccc(C(=O)O)cc4)c3c(=O)[nH]2)c1 — remaining binding (cell-free assay, competition with immobilised ligand; 1 µM): 92.4%
Cn1c(=O)n(-c2ccc(C(C)(C)C#N)cc2)c2c3cc(-c4cnc5ccccc5c4)ccc3ncc21 — remaining activity (enzyme activity, inhibitor; 10 µM): 53%
N#CCCc1ccc2c(c1)-c1[nH]c3ccc([N+](=O)[O-])cc3c1CC(=O)N2 — remaining signal (cell-free assay; 0.5 µM): 104%
CS(=O)(=O)NCC[C@H](NC(=O)c1cncc2c1cnn2-c1ccc(F)cc1)c1ccnc(S(C)(=O)=O)c1 — remaining binding (cell-free assay, competition with immobilised ligand; 1 µM): 100%
CC(C)(O)[C@H]1CC[C@H](Nc2ccc3ncc(-c4cccc(C(F)(F)F)c4)n3n2)CC1 — remaining activity (enzyme activity, inhibitor; 1 µM): 15.8%
FC(F)(F)Oc1cccc(-c2cnc3ccc(-c4ccncc4)nn23)c1 — activity vs control (enzyme activity, inhibitor, radiometric; 5 µM): 0.623%
COc1cc(Nc2cnc(C#N)c(O[C@H](C)CN(C)C)n2)ncc1-c1cnn(C)c1 — remaining activity (enzyme activity, inhibitor, radiometric; 10 µM): 50%
Cn1cncc1C1=CN(c2ncnc3[nH]cnc23)CCS1 — inhibition (enzyme activity, inhibitor, radiometric; 2 µM): 97.8%
CCOCCn1cc(C(=O)Nc2ccc(-n3nc(-c4cccnc4)cc3C(F)(F)F)cn2)ccc1=O — remaining binding (cell-free assay, competition with immobilised ligand; 1 µM): 86%
COc1cc2ncnc(Nc3ccc(Oc4ccccc4)c(C)c3C)c2cc1OC — inhibition (enzyme activity, inhibitor; 1 µM): 3%
CCC1(CC)NC(=O)c2c(c3ccc(Cl)c(Cl)c3n2C)C1C#N (stereo not shown) — ΔTm (thermal stability, DSF; 10 µM): 1.3 °C
Cc1sc(C(=O)NC2COC2)cc1-n1cc(NC(=O)Nc2c(F)cccc2Cl)cn1 — remaining activity (enzyme activity, inhibitor; 10 µM): 100%
CC(C)(C)c1nc2c(s1)c1nc(N)ncc1c1ccc(NS(=O)(=O)c3c(F)cccc3F)c(F)c12 — remaining activity (enzyme activity, inhibitor, radiometric; 1 µM): 90%
O=S(=O)(NC1CCC(c2cc(F)ccc2F)(S(=O)(=O)c2ccc(Cl)cc2)CC1)C(F)(F)F (stereo not shown) — remaining binding (cell-free assay, competition with immobilised ligand; 1 µM): 100%
Clc1ccc(Nc2nnc(Cc3ccncc3)c3ccccc23)cc1 — remaining signal (cell-free assay; 0.5 µM): 87.6%
Cn1c2c(Cl)c(Cl)ccc2c2cc(N)[nH]c(=O)c21 — ΔTm (thermal stability, DSF; 10 µM): 1.3 °C
c1ccc(CNc2nc(N3CCOc4ccccc43)nc3c2CCCC3)cc1 — inhibition (target engagement in cells, inhibitor, chemoproteomics; 20 mM): -5.9%
